From ChEMBL document CHEMBL1150626, “Interiotherins C and D, two new lignans from Kadsura interior and antitumor-promoting effects of related neolignans on Epstein-Barr virus activation” (J Nat Prod, 2002)

Assays:
Type in all cases: cell-based
Raji [1] = test: Inhibition of TPA-induced EBV-early antigen activation in human Raji cells assessed as EA activation at 500 mol ratio relative to TPA; parameters: scale not given: the % may be the effect or the level left; settings: human gammaherpesvirus 4
Raji [2] = test: Cytotoxicity against human Raji cells at 1000 mol ratio by trypan blue staining method
Outline: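 Viability was assessed by trypan blue staining in Raji cells treated as in the EBV-EA assay: 48 h at 37 °C with n-butyric acid 4 mM, TPA and test compound in DMSO. Results are expressed as percent viable cells.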

Raji [3] = test: Inhibition of TPA-induced EBV-early antigen activation in human Raji cells assessed as EA activation at 10 mol ratio relative to TPA; parameters: scale not given: the % may be the effect or the level left; settings: human gammaherpesvirus 4
Raji [4] = test: Inhibition of TPA-induced EBV-early antigen activation in human Raji cells assessed as EA activation at 1000 mol ratio relative to TPA; parameters: scale not given: the % may be the effect or the level left; settings: human gammaherpesvirus 4
Raji [5] = test: Inhibition of TPA-induced EBV-early antigen activation in human Raji cells assessed as EA activation at 100 mol ratio relative to TPA; parameters: scale not given: the % may be the effect or the level left; settings: human gammaherpesvirus 4

Structure (SMILES) | Activity (Raji [1]) [%] | Activity (Raji [2]) [%] | Activity (Raji [3]) [%] | Activity (Raji [4]) [%] | Activity (Raji [5]) [%]
C/C=C(/C)C(=O)O[C@H]1c2cc(OC)c(OC)c(OC)c2-c2c(cc3c(c2OC)OCO3)[C@H](OC(C)=O)[C@H](C)[C@@H]1C [INTERIOTHERIN C] | 59 | 60 | 100 | 16 | 78.9
COc1cc2c(c(OC)c1OC)-c1c(cc3c(c1OC)OCO3)[C@@H]1O[C@H]2[C@@H](C)[C@H]1C [NEOKADSURANIN] | 51.6 | 70 | 92.6 | 4.7 | 72.9
C/C=C(/C)C(=O)O[C@H]1c2cc3c(c4c2[C@@]2(CO4)C(=O)C(OC)=C(OC)C=C2C[C@@H](C)[C@H]1C)OCO3 [HETEROCLITIN D] | 54.7 | 70 | 100 | 9.4 | 76.2
C/C=C(/C)C(=O)O[C@H]1c2cc3c(c4c2C(C(=O)C(=O)OC)(CO4)/C(=C/C(=O)OC)C[C@@H](C)[C@H]1C)OCO3 (stereo not given in full) [HETEROCLITIN F] | 58.9 | 60 | 100 | 16.5 | 82.4
C/C=C(/C)C(=O)O[C@H]1c2cc3c(c4c2[C@]2(CO4)C(=CC(=O)C(OC)=C2OC)C[C@@H](C)[C@H]1C)OCO3 [INTERIORIN] | 52 | 60 | 100 | 13.5 | 77.4
COc1cc2c(c(OC)c1OC)-c1c(cc3c(c1OC)OCO3)[C@H](OC(C)=O)[C@H](C)[C@H](C)C2 [KADSURIN] | 58.3 | 60 | 100 | 15 | 79.9
COc1cc2c(c(OC)c1OC)-c1c(cc3c(c1OC)OCO3)C[C@H](C)[C@](C)(O)[C@H]2OC(=O)c1ccccc1 [GOMISIN C] | 60.2 | 60 | 100 | 19.7 | 87.4
COc1cc2c(c(OC)c1OC)-c1c(cc3c(c1OC)OCO3)C[C@H](C)[C@](C)(O)C2 | 52.5 |  | 96.6 | 7.1 | 78.3
COc1c2c(cc3c1-c1c(cc4c(c1OC)OCO4)C[C@H](C)[C@H](C)C3)OCO2 [SCHISANDRIN C] | 50.7 | 70 | 92.1 | 2.6 | 73.6
COc1cc2c(c(OC)c1OC)-c1c(cc3c(c1OC)OCO3)C[C@H](C)[C@@](C)(O)C2 [GOMISIN A] |  | 70 |  |  | 
C/C=C(/C)C(=O)O[C@H]1c2cc3c(c(OC)c2-c2c(cc4c(c2OC)OCO4)C[C@H](C)[C@@H]1C)OCO3 [ANGELOYLGOMISIN R] | 55.6 | 60 | 100 | 10.6 | 79
C/C=C(/C)C(=O)O[C@H]1c2cc3c(c4c2[C@@]2(CO4)C(=O)C(=O)C(OC)=C/C2=C/[C@@H](C)[C@H]1C)OCO3 [INTERIOTHERIN D] | 55.8 | 60 | 94.8 | 11.5 | 75
COc1c2c(cc3c1-c1c(cc4c(c1OC)OCO4)[C@H](OC(=O)c1ccccc1)[C@@H](C)[C@@H](C)C3)OCO2 [INTERIOTHERIN A] | 60.1 | 60 | 100 | 18.3 | 85.7
C/C=C(/C)C(=O)O[C@H]1c2cc3c(c(OC)c2-c2c(cc4c(c2OC)OCO4)C[C@H](C)[C@]1(C)O)OCO3 [INTERIOTHERIN B] | 57.2 | 60 | 100 | 11.6 | 80.3
COc1cc2c(c(OC)c1OC)-c1c(cc3c(c1OC)OCO3)[C@H](OC(=O)c1ccccc1)[C@@](C)(O)[C@@H](C)C2 [GOMISIN G] | 59.2 | 60 | 100 | 18.9 | 81.4
